# Screening results: PubChem BioAssay, Johns Hopkins Ion Channel Center
# A selection: hits, their analogues and other compounds. The true share with any hit is near 3.5%.
# RGS4 block: RGS4 inhibitors, primary screen, cell-based, HEK293 M3R inducible RGS4, calcium flux; AID 463165, 2010; Fluo-4 calcium flux; stronger effect = higher value; triggered by carbachol at its EC20; 0.45% of 310,000 active; B-score at 10 µM; Regulator of G-protein signaling 4 (Homo sapiens), P49798;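 active means B-score, a plate-corrected calcium signal, over three deviations above library mean, with baseline fluorescence within five deviations of library mean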;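 further: RGS4 expression induced by doxycycline in cells with stable M3 receptor; B-score is computed from the integrated fluorescence ratio over baseline after carbachol; higher B-score means a larger calcium signal and so more RGS4 inhibition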
# Target sequence (P49798 whole entry, looked up): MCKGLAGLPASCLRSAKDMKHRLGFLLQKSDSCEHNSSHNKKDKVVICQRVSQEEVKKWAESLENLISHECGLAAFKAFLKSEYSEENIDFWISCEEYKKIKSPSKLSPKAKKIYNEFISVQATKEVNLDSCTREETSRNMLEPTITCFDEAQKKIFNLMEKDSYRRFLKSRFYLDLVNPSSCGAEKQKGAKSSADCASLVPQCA
# MrgX1 PAM: positive allosteric modulators of MrgX1, primary screen, HEK293 cells, Fluo-4 calcium flux. Mas-related G-protein coupled receptor member X1 (Homo sapiens), Q96LB2. FDSS; stronger effect = higher value. B-score at 10 µM. 0.63% of 310,000 active. AID 588675, 2011;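 active means plate-corrected calcium response at least 3 library SD above typical, normal starting fluorescence, not activating the receptor alone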;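 further: compound read alongside a low EC10 to EC30 dose of BAM8-22 agonist; peak minus trough fluorescence over baseline measured at the second addition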
# Target sequence (Q96LB2 whole entry, looked up): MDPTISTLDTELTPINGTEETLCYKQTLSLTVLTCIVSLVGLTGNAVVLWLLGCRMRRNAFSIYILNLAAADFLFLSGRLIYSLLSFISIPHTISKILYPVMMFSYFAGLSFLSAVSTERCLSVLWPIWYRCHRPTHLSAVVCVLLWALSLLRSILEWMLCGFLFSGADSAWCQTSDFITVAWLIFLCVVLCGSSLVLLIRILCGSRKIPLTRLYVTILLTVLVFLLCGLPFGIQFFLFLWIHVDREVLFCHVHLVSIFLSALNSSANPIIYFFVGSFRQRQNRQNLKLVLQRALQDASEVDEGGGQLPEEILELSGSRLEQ
# MrgX1 antag: antagonists of human MrgX1 receptor, primary screen, HEK293 cells, Fluo-4 calcium flux; Mas-related G-protein coupled receptor member X1 (Homo sapiens), Q96LB2; BAM8-22 antagonism; stronger effect = lower value; B-score at 10 µM; 1.3% of 310,000 active; AID 588676, 2011;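 active means calcium-response B-score plate-corrected more than 3 library SD below zero, starting fluorescence within 5 deviations, no agonist response on first addition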;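 further: peak minus trough fluorescence over baseline after final BAM8-22 challenge near maximal dose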
# RGS4 pot: RGS4 potentiators or activators, primary screen, cell-based, HEK293 M3R inducible RGS4, calcium flux. 0.92% of 310,000 active. AID 463111, 2010. B-score at 10 µM. carbachol calcium flux Fluo4; stronger effect = lower value;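 active means B-score of the integrated calcium signal more than 4 SD below the library mean, with starting fluorescence not abnormally high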;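 further: negative B-score means reduced calcium response which marks RGS4 activation or potentiation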
#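 Reagent: ECmax carbachol challenge; Test system: M3R-expressing HEK293 line, RGS4 induced by doxycycline; Schedule: overnight RGS4 induction, 30 min dye load 37 °C, 20 min compound RT; Detection: calcium dye Fluo4 fluorescence; Read-out: Agonist-evoked peak-minus-minimum fluorescence over baseline, integrated ratio, B score.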
# MrgX1 ag: agonists of human MrgX1 receptor, primary screen, HEK293 cells, Fluo-4 calcium flux; B-score at 10 µM; Fluo-4 calcium fluorescence, agonist mode; stronger effect = higher value; Mas-related G-protein coupled receptor member X1 (Homo sapiens), Q96LB2; 0.44% of 310,000 active;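 active means calcium response B-score plate-corrected fluorescence ratio at least 3 library SD, with starting fluorescence B-score inside 5 SD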
#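 Material: HEK293 cells stably expressing human MrgX1 receptor | Quantity: 15,000 cells per well | Times: Cells plated overnight, dye loaded 0.5 h 37 °C, 0.5 h room temperature | Measured by: Kinetic Fluo-4 NW fluorescence of intracellular calcium | Control set: Positive and negative controls per plate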
# A number is an active result; 0 = inactive; - = no result given.
SMILES,RGS4 block,MrgX1 PAM,MrgX1 antag,RGS4 pot,MrgX1 ag
CN(C)c1nccc(N(Cc2ccccc2)Cc2ccccc2)c1C#N,0,0,0,-7.02,0
CC(C)CC(=O)Nc1ccc(Oc2ccc3c(c2)C(=O)NC3=O)cc1,0,0,0,0,0
CCSc1ccc([C@@H]2[C@H]3C(=O)N(C)C(=O)[C@H]3[C@]3(C(=O)OC)CCCCN23)cc1OC,-,0,0,-,0
COc1cc(/C=N/N=C(N)N)ccc1OCc1ccc(Cl)cc1,0,0,0,0,30
O=Cc1nc(-c2ccc(Cl)cc2)n2ccccc12,0,0,0,0,0
CCOC(=O)C1CCN(c2cc3c(cc2NC(=O)c2ccccc2OCC)n(C)c(=O)n3C)CC1,0,0,0,-7.8,0
COc1ccc(C(=O)OCCc2sc[n+](CC(=O)c3ccccc3)c2C)cc1,0,0,0,-10.8,0
CCC(C)NC(=O)C1c2ccccc2C(=O)N1Cc1ccccc1OC (centres undefined),0,0,0,0,0
CC(C)c1ccc(N2C=Nc3ccc(C(C)C)cc3C2)cc1,0,0,0,-7.5,0
COc1ccc(-c2oc3ccccc3c2C(=O)OCc2ccc(O)cc2)cc1,0,0,0,0,0
Cc1cccc(CN2C(=O)/C(=C\c3ccc(C(=O)NCCCN4CCN(C)CC4)cc3)Oc3ccccc32)c1,0,0,0,0,0
COc1ccc(C(=O)CCC(=O)N2CCN(c3cc(C)ccc3C)CC2)cc1,0,0,0,0,0
CC12COC3(C(=O)Nc4nccs4)CC1CCC32C (centres undefined),0,0,0,0,0
CCn1c(SCC(=O)Nc2ccc3c(c2)oc2ccccc23)nnc1-c1ccc(N)cc1,8,0,0,0,0
CCn1cc(C2=NOC(C(=O)Nc3cccc(C(C)=O)c3)C2)c(C)n1 (centres undefined),0,0,-4.82,0,0
O=C(Nc1cccc(Cl)c1)Nc1ccc2nccnc2c1,0,0,-4.73,0,0
O=C1Nc2ccc([N+](=O)[O-])cc2OC1CCN1CCCC1 (centres undefined),0,12,0,0,0
Cc1sc2ncnc(NCC(O)c3ccc([N+](=O)[O-])cc3)c2c1C (centres undefined),0,0,-5,0,0
CN1CCN(/N=C/c2c3ccccc3c(Cl)c3ccccc23)CC1,0,9.3,0,0,0
CCOC(=O)CN1C(=O)/C(=C/c2ccccc2Br)Oc2ccccc21,0,0,0,0,0
CCc1ccc(NC(=O)CCCNC(=O)Cn2cnc3sc(C)c(C)c3c2=O)cc1,0,0,0,0,0
N#Cc1ccccc1Oc1ccccc1C=O,0,0,0,0,27
CS(=O)(=O)C1=NN2C(=N)/C(=C\c3ccc(OC(=O)c4ccco4)cc3)C(=O)N=C2S1,0,12,0,0,0
C=CCN1C(=O)/C(=C/c2ccsc2)SC1=S,0,0,0,0,0
CS(=O)(=O)N(CC(=O)Nc1cccnc1)c1ccc2c(c1)OCO2,0,0,0,0,0
SMILES,RGS4 block,MrgX1 PAM,MrgX1 antag,RGS4 pot,MrgX1 ag
Cc1cc(/C=C2/SC(=S)N(c3cccc(C(F)(F)F)c3)C2=O)c(C)n1-c1cccnc1,0,16,0,0,0
COc1c(C)cc(C(=O)C2CCCN(S(=O)(=O)N(C)C)C2)cc1C (centres undefined),0,0,0,0,0
CCCc1nc(SCC(=O)N2CCC(Cc3ccccc3)CC2)c2c(=O)n(C)c(=O)n(C)c2n1,0,0,0,-7.3,0
Cc1cccc(C(=O)NC(=S)NNC(=O)c2ccc(Cl)cc2)c1,0,18,0,0,0
COC(=O)c1ccccc1CON1C(=O)C(C)(C)N(OCc2ccccc2C(=O)OC)C(=O)C1(C)C,0,0,-8.07,0,0
Cc1c(Cl)cccc1NC(=O)[C@@H](NC(=O)c1ccccc1Cl)C(C)C,0,0,0,0,0
CCCCCN(C(=O)CCC(=O)OC(C)C(=O)c1ccc(Cl)cc1)c1c(N)n(CCCC)c(=O)[nH]c1=O (centres undefined),0,0,0,0,0
O=C(NCCN1C(=O)S/C(=C\c2ccccc2F)C1=O)C1CCN(S(=O)(=O)c2cccs2)CC1,0,0,-8.9,0,0
COc1ccc(-c2cc(-c3ccc(O)cc3)nc(N)c2C#N)cc1OC,0,0,0,0,0
O=C(CSCc1ccc(Br)cc1)Nc1ccccc1C(=O)N1CCOCC1,0,0,0,0,0
O=C(Cn1nc(CNc2ccc(Cl)cc2)[n+]2c1CCCCC2)c1ccccc1,0,0,0,0,0
COc1ccc(C(=O)NNC(=O)Cc2ccc(Cl)cc2)cc1,0,0,0,0,0
Nc1nonc1-c1nc2ccccc2n1CC(=O)NC1CCCC1,0,0,0,0,0
OCC[C@@H]1C[C@H](O)[C@@H](O)[C@]2(CCCc3ccccc3O2)O1,0,0,0,0,0
CC(C)CC(=O)C1=C(O)C(=O)N(Cc2ccccc2)C1c1ccccc1 (centres undefined),0,12,0,0,0
COC1=C/C(=C/c2c(N)n3nc(CC(=O)N4CCCC4)sc3nc2=O)C=CC1=O,0,0,-5.9,0,0
CCCCCCN1N=C(C)C(C(=O)c2ccc(Cl)cc2)C1=O (centres undefined),0,0,0,0,66.4
COC(C(=O)Nc1ccc(NC(=O)C(OC)c2ccccc2)cc1)c1ccccc1 (centres undefined),0,0,0,0,0
CCN(CC)CCCNC(=O)c1ccc2c(SCC(=O)O)c3c(nc2c1)CCC3,0,0,0,0,0
Cc1cccc2[nH]c3c(=O)n(CCN4CCNCC4)cnc3c12,0,0,0,0,0
Cn1c(CCNC(=O)c2ccco2)nc2cc(NS(=O)(=O)c3ccccc3)ccc21,0,0,0,0,0
CCOC(=O)c1c(N2C(=O)Nc3cc(Cl)c(Cl)cc3N2O)sc2c1CCCCC2,-,0,0,-,50
Cc1ccc(S(=O)(=O)N(C)c2ccc(C(=O)Nc3ccc(C)cn3)cc2)cc1,0,0,0,0,0
COc1ccc(-c2oc3ccccc3c2C(=O)OCc2ccccc2)cc1,0,8.1,0,0,0
O=C(CSc1ccc(-c2nc3ccccc3[nH]2)cn1)Nc1ccc(S(=O)(=O)N2CCCC2)cc1,0,0,0,-7.1,0
CCOc1ccccc1N1C(=O)CC(Nc2ccc(N3CCOCC3)cc2)C1=O (centres undefined),0,0,-4.53,0,0
C=C(C)[C@@H]1CCC2(C(=O)O)CC[C@]3(C)[C@H](CC[C@@H]4[C@@]5(C)CCC(=O)C(C)(C)[C@@H]5CC[C@]43C)[C@@H]12 (some centres undefined),0,0,-8.3,0,0
COc1ccc2c(=O)c(-c3ccccc3C)c(C)oc2c1,0,9.3,0,0,0
